We go through 1 compound from ChEMBL document CHEMBL1133534, “1,3-Diaryl-4,5,6,7-tetrahydro-2H-isoindole derivatives: a new series of potent and selective COX-2 inhibitors in which a sulfonyl group is not a structural requisite” (J Med Chem, 2000).

A short description of data set [1]: Gastric toxicity of the compound. An outline of the steps: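 Male Swiss mice, fasted overnight with water, were dosed orally at 400 mg/kg or given vehicle, and killed by cervical dislocation 5 h later. The stomach was opened and mucosal damage scored blind from 0 (normal) to 5 (perforation). Mean ± SEM, 8 animals/group.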
The species named for data set [2] is Mus musculus. Nature of the data set: Compound was evaluated for its effective dose to inhibit exudate PGE-2. In outline: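 Mice given compound or vehicle orally 18 h after air-pouch induction; 1 h later 500 µL sterile 1% carrageenan injected into pouch; sacrifice 5 h after carrageenan. Pouch lavaged with 2 mL heparinized HBSS, kept on ice, PGE2 measured by EIA after solid-phase extraction. ED50 from 3 or 4 dose points, at least 8 mice/group.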

The species entered for data set [3] is Mus musculus. Put plainly: Compound was evaluated for its effective dose to inhibit gastric PGE-2. To be noted: Stomach. The format is tissue-based. In outline: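 Mice with air pouches (18 h old) were dosed orally with compound or vehicle. After 1 h, 500 µL sterile 1% carrageenan was injected into the pouch, and mice were killed 5 h later. Pouch lavage (heparinized HBSS) was cooled on ice, and PGE2 was measured by EIA after solid-phase extraction. Excised stomachs were rinsed and incubated 15 min in PBS, and supernatant PGE2 was measured by EIA. ED50 from 3 or 4 doses, at least 8 mice/group.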

Data set [4] addresses T1, Prostaglandin G/H synthase 1 (Mus musculus, UniProt P22437).
T1 sequence (P22437 whole entry): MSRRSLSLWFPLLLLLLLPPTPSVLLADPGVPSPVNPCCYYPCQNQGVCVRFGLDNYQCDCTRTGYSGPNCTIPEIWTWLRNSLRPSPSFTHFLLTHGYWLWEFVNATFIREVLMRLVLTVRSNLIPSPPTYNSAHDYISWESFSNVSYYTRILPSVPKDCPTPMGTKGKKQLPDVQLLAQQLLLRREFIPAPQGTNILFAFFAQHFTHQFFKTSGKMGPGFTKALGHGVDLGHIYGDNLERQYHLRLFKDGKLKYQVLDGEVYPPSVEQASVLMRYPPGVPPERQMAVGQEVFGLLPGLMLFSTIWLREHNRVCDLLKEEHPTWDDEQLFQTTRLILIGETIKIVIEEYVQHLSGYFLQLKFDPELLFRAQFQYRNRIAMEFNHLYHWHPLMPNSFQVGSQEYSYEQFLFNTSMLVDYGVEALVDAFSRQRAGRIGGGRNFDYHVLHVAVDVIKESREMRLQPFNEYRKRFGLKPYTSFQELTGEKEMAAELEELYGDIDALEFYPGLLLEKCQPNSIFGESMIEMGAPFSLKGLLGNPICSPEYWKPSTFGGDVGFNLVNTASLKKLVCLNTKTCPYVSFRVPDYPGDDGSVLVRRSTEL
Nature of the data set: Inhibition against prostaglandin G/H synthase 1 from mouse resident macrophages.

The target in data set [5] is T2, Prostaglandin G/H synthase 2 (Mus musculus, UniProt Q05769).
T2 sequence (Q05769 whole entry): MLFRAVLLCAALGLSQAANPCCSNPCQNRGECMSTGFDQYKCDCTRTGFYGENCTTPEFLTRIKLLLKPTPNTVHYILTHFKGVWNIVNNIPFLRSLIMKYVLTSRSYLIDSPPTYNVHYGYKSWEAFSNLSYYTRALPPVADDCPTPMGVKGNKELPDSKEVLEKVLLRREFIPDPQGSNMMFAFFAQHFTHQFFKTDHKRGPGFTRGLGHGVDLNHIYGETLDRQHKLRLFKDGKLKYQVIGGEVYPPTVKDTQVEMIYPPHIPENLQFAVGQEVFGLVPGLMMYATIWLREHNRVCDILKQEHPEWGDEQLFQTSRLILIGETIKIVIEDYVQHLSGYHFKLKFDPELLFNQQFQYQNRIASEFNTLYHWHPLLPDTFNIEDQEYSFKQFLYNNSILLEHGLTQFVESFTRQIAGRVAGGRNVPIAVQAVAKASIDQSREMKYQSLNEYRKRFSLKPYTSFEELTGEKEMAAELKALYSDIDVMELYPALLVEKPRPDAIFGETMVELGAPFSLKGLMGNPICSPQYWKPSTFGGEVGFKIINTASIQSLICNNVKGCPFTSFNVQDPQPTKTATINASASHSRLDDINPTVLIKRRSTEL
Nature of the data set: Inhibition against prostaglandin G/H synthase 2 from mouse resident macrophages.

For data set [6], the system named is Rattus norvegicus. Nature of the data set: Inhibition of edema after oral administration at 2 mg/kg, twice daily. The format is functional. In outline: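 Adjuvant-induced arthritis in female Lewis rats. Compound was given orally at 2 mg/kg twice daily, and noninjected paw edema inhibition was read at day 21, 10 rats/group.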

The structures appear in SMILES notation.

As a reminder, the ED50 is the midpoint of the dose-response relation. Low readings indicate an effect at a small dose, high ones a need for a large dose. The IC50 is the concentration that gives 50% inhibition. The low end stands for higher potency, the high end for lower potency. In general, inhibition in vivo refers to the relative decrease from the control value, in per cent. A lower inhibition in vivo goes with little suppression.

Take `Fc1ccc(-c2[nH]c(-c3ccc(F)cc3)c3c2CCC3)cc1`: the Gastric score in data set [1] turned out to be 0.7. The figures for the ED50 in data set [2] and in data set [3] were 20 mg/kg and > 80 mg/kg, respectively. Besides, the values for the IC50 in data set [4] and in data set [5] were 100 nM and 2.9 nM, respectively. In data set [6], the inhibition in vivo at 2 mg/kg was 14%.
